Active and inactive are the calls of the source.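 Rule for the calls, unless noted: active = GFP response above 150% of the DMSO level; inconclusive = fewer than 70 events counted for a yeast strain; inactive = the rest.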
Columns and labels:
[1] = hit retest on RPL19A-GFP reporter strain – cell-based, S. cerevisiae, flow cytometry, cherry picks, mother/daughter gates, confirmation (AID 2270;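 active = GFP response below 50% of the DMSO control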); settings: 3 h, at 10 µM, stronger effect = lower value, 100 = same GFP as DMSO wells
[2] = yeast TOR pathway reporter LAP4-GFP change – cell-based, cherry picks, flow cytometry, mother/daughter gates, confirmation (AID 2271;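 active = GFP response above 150% of the DMSO control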;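 note: ratio of sample to DMSO plate mean so 100% equals DMSO level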); settings: S. cerevisiae LAP4-GFP strain, 3 h, at 10 µM, stronger effect = higher value, 100 means same as DMSO control
Procedure, shortened: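 System: GFP-fusion yeast strain | Input: Yeast cells seeded at OD600 of 0.2 | Technique: HT flow cytometry, GFP fluorescence channel | Read-out: % GFP response vs DMSO | Dosing: Single test-compound dose, 10 µM final | Controls: Positive rapamycin (400 ng/mL), negative DMSO | Times: 3 h treatment at 30 °C with rotation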

[3] = TOR pathway reporter MEP2-GFP, retest of hits – S. cerevisiae, flow cytometry GFP, cherry picks, confirmation (AID 2272;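 active = GFP response above 150% of the DMSO control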;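 note: ratio of well signal to plate DMSO mean so 100% equals DMSO level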); settings: S. cerevisiae MEP2-GFP strain, 3 h, at 10 µM, stronger effect = higher value
[4] = yeast AGP1-GFP fluorescence change, single-dose – cell-based, flow cytometry, S. cerevisiae, cherry picks, confirmation (AID 2273);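 note: median GFP channel fluorescence over the whole cell population gate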; settings: S. cerevisiae AGP1-GFP strain, 3 h, at 10 µM
[5] = TOR pathway CIT2 reporter hit retest – S. cerevisiae, GFP fusion, cherry picks, mother/daughter gates, confirmation (AID 2274); settings: S. cerevisiae CIT2-GFP strain, flow cytometry, 3 h, at 10 µM, stronger effect = higher value
[6] = measured here: daughter cell gate
[7] = measured here: mother cell gate
[8] = measured here: daughter cell gate response
[9] = measured here: mother cell gate response

Compound	GFP response vs DMSO [1]	GFP response vs DMSO [1, 6] [%]	GFP response vs DMSO [1, 7] [%]	GFP response relative to DMSO [2]	GFP response relative to DMSO [2, 8] [%]	GFP response relative to DMSO [2, 9] [%]	GFP response vs DMSO [3]	GFP response, % of DMSO [4]	GFP response, % of DMSO [5]	GFP response, % of DMSO [5, 6] [%]	GFP response, % of DMSO [5, 7] [%]
COC(=O)COc1ccc(S(=O)(=O)N2CCc3ccccc3C2)cc1	101% (inactive)	100	103	101% (inactive)	102	101	97.8% (inactive)	99.4% (inactive)	99.1% (inactive)	96.5	101
COC(=O)CCS(=O)(=O)c1nc(-c2ccccc2)cc(C(F)(F)F)n1	100% (inactive)	102	95.8	168% (active)	161	170	136% (inactive)	130% (inactive)	102% (inactive)	110	93.7
Cc1c(NC(=O)Nc2ccc3c(c2)OCO3)c(=O)n(-c2ccccc2)n1C	99.3% (inactive)	99.1	99	96.5% (inactive)	96.5	93.6	99.5% (inactive)	96.7% (inactive)	96.4% (inactive)	100	95.6
COC(=O)/C(=C/c1c[nH]c2ccccc12)[N+](=O)[O-]	99.6% (inactive)	95.1	95.1	162% (active)	149	164	111% (inactive)	86.9% (inactive)	89.8% (inactive)	89.9	80.7
CCN(CC)Cc1csc2ccc(Br)cc12	98.4% (inactive)	97.8	98.2	96.2% (inactive)	97.2	99.3	102% (inactive)	100% (inactive)	97.8% (inactive)	96.5	98.7
CCOC(=O)c1c(C)oc2c1c(C(c1ccncc1)N1CCOCC1)c(O)c1ccccc12 (stereo not drawn)	102% (inactive)	109	89.6	186% (active)	167	180	131% (inactive)	101% (inactive)	103% (inactive)	114	94.4
CC(C)c1nnc(NC(=O)c2nc(S(=O)(=O)Cc3ccccc3)ncc2Cl)s1	98.5% (inactive)	101	95.4	102% (inactive)	101	100	106% (inactive)	102% (inactive)	100% (inactive)	99.3	99.3
O=C(O)Cc1sc(Nc2ccccc2)nc1-c1cccs1	97.8% (inactive)	98	97.9	149% (inactive)	144	156	110% (inactive)	99.7% (inactive)	104% (inactive)	104	103
Cc1cc(NCCCN2CCOCC2)n2nc(C)c(-c3ccccc3)c2n1	95.8% (inactive)	94.7	94.4	100% (inactive)	97.5	100	99.3% (inactive)	100% (inactive)	101% (inactive)	101	100
CCOC(=O)C(CC)Sc1ncnc2c1nnn2-c1ccc(F)cc1 (stereo not drawn)	94.8% (inactive)	95.1	95.8	101% (inactive)	101	99.3	96.2% (inactive)	94.8% (inactive)	96.9% (inactive)	97.2	97.3
Cc1onc(-c2ccccc2)c1C(=O)N1CCC(C)CC1	92% (inactive)	93.4	91.6	103% (inactive)	102	103	118% (inactive)	102% (inactive)	108% (inactive)	105	107
Cc1ccc(N2C(=O)C3C4C=CC(CNC(=S)N5CCN(c6ccccc6)CC5)(O4)C3C2=O)cc1 (stereo not drawn)	102% (inactive)	101	101	89% (inactive)	94.1	92.1	100% (inactive)	96.5% (inactive)	110% (inactive)	105	113
COCCN(CCOC)S(=O)(=O)c1ccc(C(=O)Nc2nnc(C3CC3)o2)cc1	101% (inactive)	99.8	101	93.8% (inactive)	94.1	95.2	100% (inactive)	101% (inactive)	106% (inactive)	105	106
Cc1nc(Sc2ccc(Br)cc2)c(C#N)c(C)c1[N+](=O)[O-]	106% (inactive)	105	104	98.2% (inactive)	97.5	98.4	101% (inactive)	96.1% (inactive)	98.8% (inactive)	97.4	76
O=C1CC(SCc2nc3ccccc3[nH]2)C(=O)N1c1ccc(F)cc1 (stereo not drawn)	102% (inactive)	101	100	110% (inactive)	108	109	110% (inactive)	106% (inactive)	108% (inactive)	108	107
O=C(CCc1ccccc1)NNC(=S)NC(=O)c1ccccc1	106% (inactive)	106	107	186% (active)	180	185	116% (inactive)	100% (inactive)	106% (inactive)	113	100
Cc1cccc(CN2CCSc3sccc3C2=O)c1	96.8% (inactive)	95.7	96.5	125% (inactive)	127	126	131% (inactive)	98.2% (inactive)	112% (inactive)	114	109

Compound	GFP response vs DMSO [1]	GFP response vs DMSO [1, 6] [%]	GFP response vs DMSO [1, 7] [%]	GFP response relative to DMSO [2]	GFP response relative to DMSO [2, 8] [%]	GFP response relative to DMSO [2, 9] [%]	GFP response vs DMSO [3]	GFP response, % of DMSO [4]	GFP response, % of DMSO [5]	GFP response, % of DMSO [5, 6] [%]	GFP response, % of DMSO [5, 7] [%]
Cc1oc2c(CN3CCCC(C)C3)c(O)ccc2c(=O)c1-c1ccccc1 (stereo not drawn)	102% (inactive)	102	104	143% (inactive)	151	141	141% (inactive)	107% (inactive)	147% (inactive)	152	143
Cn1c(=O)c(C(=O)Nc2ncccc2O)c(O)c2ccccc21	95.3% (inactive)	93.9	91.8	100% (inactive)	91.3	90.3	145% (inactive)	99.8% (inactive)	90.3% (inactive)	90.5	88.2
Cc1cccc(Cn2cc(/C=C/[N+](=O)[O-])c3ccccc32)c1	106% (inactive)	103	98	111% (inactive)	107	114	103% (inactive)	101% (inactive)	97.3% (inactive)	95.6	93.2
CC(=O)N(C1=C(Cl)C(=O)c2ccccc2C1=O)C1CCCCC1	22.6% (active)	92.8	23.1	72.2% (inactive)	113	73.7	97.8% (inactive)	34.1% (inactive)	69.1% (inactive)	93.2	54.7
C/C(=N\NC(=O)Cc1ccc([N+](=O)[O-])cc1)c1cccnc1	97.8% (inactive)	99.3	97.7	98.2% (inactive)	97.5	97.3	96.8% (inactive)	98.4% (inactive)	102% (inactive)	103	102
N#C/C(=C\c1c(N2CCC(C(N)=O)CC2)nc2ccccn2c1=O)C(=O)NCc1ccco1	97.8% (inactive)	98.8	97.6	101% (inactive)	99.3	99.5	102% (inactive)	99.3% (inactive)	104% (inactive)	102	101
Cc1cccc(N2C(=O)CC(Sc3nc(C)c4c(n3)CCCC4)C2=O)c1 (stereo not drawn)	96.8% (inactive)	95.4	97.2	94.1% (inactive)	94.4	95.1	102% (inactive)	95% (inactive)	99.7% (inactive)	99.1	99.7
COc1ccccc1-c1noc(-c2cc(OC)c(OC)c(OC)c2)n1	97.2% (inactive)	96.4	96.3	103% (inactive)	105	105	104% (inactive)	99.2% (inactive)	99.1% (inactive)	96.5	98.7
CCN(CC)Cc1c(O)ccc2c(C)c(CC(=O)OC)c(=O)oc12	103% (inactive)	101	100	101% (inactive)	97.5	102	103% (inactive)	106% (inactive)	100% (inactive)	99.2	95.6
COc1cc(/C=C2\C(=O)ON=C2c2ccc(Cl)cc2)ccc1O	105% (inactive)	106	99.4	126% (inactive)	122	128	102% (inactive)	100% (inactive)	108% (inactive)	114	99.8
O=[N+]([O-])c1cc(Cl)c2cccnc2c1O	100% (inactive)	94.9	102	174% (active)	141	181	118% (inactive)	100% (inactive)	99.3% (inactive)	96.4	94.5
CCOC(=O)/C=C1\SCC(=O)N1Cc1nnc(-c2ccccc2Br)o1	96.2% (inactive)	97.6	96.4	90.2% (inactive)	89.6	90.8	100% (inactive)	100% (inactive)	99.7% (inactive)	101	99.7
CN(C)c1ccc(/C=N/NC(=O)c2ccc(Cl)cc2)cc1	98% (inactive)	97	97.4	102% (inactive)	97.9	103	102% (inactive)	100% (inactive)	97.8% (inactive)	98.3	95.6
O/C=c1\ccc2cccc3nc(C(F)(F)F)nc1c23	111% (inactive)	111	110	172% (active)	167	178	269% (active)	108% (inactive)	179% (active)	171	181
O=C(COC(=O)c1ccc(NS(=O)(=O)c2cccs2)cc1O)Nc1nc2ccccc2s1	101% (inactive)	100	101	91.4% (inactive)	92.5	93.1	102% (inactive)	98.5% (inactive)	102% (inactive)	98.1	104
COc1ccc(-c2csc(NC(=O)c3ccco3)n2)cc1	98.4% (inactive)	96.7	97.8	109% (inactive)	102	109	104% (inactive)	91.9% (inactive)	99.3% (inactive)	100	96.8

From PubChem BioAssay
